Assay results: ChEMBL document CHEMBL3627612, “Hirsutinolide Series Inhibit Stat3 Activity, Alter GCN1, MAP1B, Hsp105, G6PD, Vimentin, TrxR1, and Importin α-2 Expression, and Induce Antitumor Effects against Human Glioma” (J Med Chem, 2015)
Active and inactive are the calls of the source. The rule behind the calls is not given here.

Legend:
U-251 [1] = assay: Induction of apoptosis in human U251MG cells assessed as PARP level at 0.5 to 10 nM after 24 to 48 hrs by immunoblot analysis; assay type: functional, cell-based
Outline: (§1)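 U251MG human glioma cells (RPMI or DMEM, 10% FBS, 1% nonessential amino acids) treated for 24 or 48 h, with paclitaxel or staurosporine run alongside. Whole-cell lysates were prepared and analysed by SDS-PAGE and immunoblotting, probing for PARP and caspase 3 cleavage as apoptosis markers.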

U-251 [2] = assay: Induction of apoptosis in human U251MG cells assessed as cleaved caspase 3 level at 0.5 to 10 nM after 24 to 48 hrs by immunoblot analysis; assay type: functional, cell-based; outline: as §1
[3] = Cytotoxicity against mouse NIH/3T3 cells after 72 hrs by cyquant cells; assay type: cell-based; settings: NIH3T3, 72 h
Outline: (§2)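 CyQuant proliferation assay after 72 h compound exposure of cultured cells; relative viability normalized to DMSO-treated control; IC50 values derived. Glioma lines grown in RPMI or DMEM with 10% FBS and 1% nonessential amino acids.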

U-251 [4] = assay: Antiproliferative activity against human U251MG cells at 5 uM for 72 hrs by cyquant assay; assay type: functional; outline: as §2
MDA-MB-231 [5] = assay: Antiproliferative activity against human MDA-MB-231 cells at 5 uM for 72 hrs by cyquant assay; assay type: functional, cell-based
SF-295 = assay: Antiproliferative activity against human SF295 cells at 5 uM for 72 hrs by cyquant assay; assay type: functional, cell-based
[6] = Cytotoxicity against mouse NIH/3T3 cells at 5uM after 72 hrs by cyquant cells; assay type: cell-based; settings: nih3t3, 72 h; outline: as §2
[7] = biological target: Signal transducer and activator of transcription 3 (Mus musculus) (UniProt P42227); assay: Inhibition of Stat3 dimer DNA binding activity in mouse NIH3T3/vSrc nuclear extract at 5 uM preincubated for 30 mins followed by addition of radiolabeled probe hSIE for 30 mins by EMSA
Signal transducer and activator of transcription 3 (Mus musculus), sequence (P42227 whole entry): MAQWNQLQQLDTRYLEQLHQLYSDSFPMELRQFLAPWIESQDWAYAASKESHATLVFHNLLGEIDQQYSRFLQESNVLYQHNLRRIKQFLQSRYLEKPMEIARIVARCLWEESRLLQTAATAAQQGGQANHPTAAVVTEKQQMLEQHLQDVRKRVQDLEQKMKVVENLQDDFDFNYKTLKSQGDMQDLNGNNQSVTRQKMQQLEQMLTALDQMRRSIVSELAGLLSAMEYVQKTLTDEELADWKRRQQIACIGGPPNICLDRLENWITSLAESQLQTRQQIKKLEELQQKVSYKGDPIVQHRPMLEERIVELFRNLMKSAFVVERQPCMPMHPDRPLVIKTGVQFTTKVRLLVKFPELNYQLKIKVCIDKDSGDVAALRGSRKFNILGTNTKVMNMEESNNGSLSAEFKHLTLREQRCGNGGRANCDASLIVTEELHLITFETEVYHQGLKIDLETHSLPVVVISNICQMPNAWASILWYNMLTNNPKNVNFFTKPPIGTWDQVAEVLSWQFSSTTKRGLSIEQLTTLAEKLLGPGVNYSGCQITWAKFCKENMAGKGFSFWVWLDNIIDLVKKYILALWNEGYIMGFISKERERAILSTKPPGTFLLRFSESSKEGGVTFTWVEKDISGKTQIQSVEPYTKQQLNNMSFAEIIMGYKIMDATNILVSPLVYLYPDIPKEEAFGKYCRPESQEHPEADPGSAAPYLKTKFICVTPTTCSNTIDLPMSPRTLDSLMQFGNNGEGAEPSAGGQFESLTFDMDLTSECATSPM

[8] = biological target: Signal transducer and activator of transcription 1/ 3 (Mus musculus) (UniProt P42227+P42225); assay: Inhibition of Stat1:Stat3 dimer DNA binding activity in EGF-stimulated mouse NIH3T3 nuclear extract expressing human EGFR assessed as residual activity at 5 uM preincubated for 30 mins followed by addition of radiolabeled probe hSIE for 30 mins by EMSA; assay type: cell-free
[9] = biological target: Signal transducer and activator of transcription 3 (Mus musculus) (UniProt P42227); assay: Inhibition of Stat3 dimer DNA binding activity in EGF-stimulated mouse NIH3T3 nuclear extract expressing human EGFR assessed as residual activity at 5 uM preincubated for 30 mins followed by addition of radiolabeled probe hSIE for 30 mins by EMSA
[10] = biological target: T1, Signal transducer and activator of transcription 1 (Mus musculus) (UniProt P42225); assay: Inhibition of Stat1 dimer DNA binding activity in EGF-stimulated mouse NIH3T3 nuclear extract expressing human EGFR assessed as residual activity at 5 uM preincubated for 30 mins followed by addition of radiolabeled probe hSIE for 30 mins by EMSA
T1 sequence (whole entry): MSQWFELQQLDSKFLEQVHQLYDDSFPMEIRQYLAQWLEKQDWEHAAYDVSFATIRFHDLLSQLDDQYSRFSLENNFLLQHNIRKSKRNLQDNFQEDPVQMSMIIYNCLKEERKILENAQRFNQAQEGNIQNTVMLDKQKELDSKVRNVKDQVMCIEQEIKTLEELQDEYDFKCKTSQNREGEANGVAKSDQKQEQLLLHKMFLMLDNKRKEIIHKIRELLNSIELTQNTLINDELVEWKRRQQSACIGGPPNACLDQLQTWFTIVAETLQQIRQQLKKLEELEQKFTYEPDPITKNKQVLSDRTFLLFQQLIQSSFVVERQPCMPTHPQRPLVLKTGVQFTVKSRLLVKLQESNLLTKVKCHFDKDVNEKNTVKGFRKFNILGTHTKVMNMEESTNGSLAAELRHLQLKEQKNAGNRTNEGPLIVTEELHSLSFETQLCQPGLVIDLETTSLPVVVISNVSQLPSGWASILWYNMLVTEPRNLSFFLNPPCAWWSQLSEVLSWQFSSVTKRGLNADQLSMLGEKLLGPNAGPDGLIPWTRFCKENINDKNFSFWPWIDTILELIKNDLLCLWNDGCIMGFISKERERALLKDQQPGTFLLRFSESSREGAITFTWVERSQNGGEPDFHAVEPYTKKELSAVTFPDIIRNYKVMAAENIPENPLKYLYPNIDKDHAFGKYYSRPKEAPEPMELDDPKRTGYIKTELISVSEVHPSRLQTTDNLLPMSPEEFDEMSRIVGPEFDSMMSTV

NIH3T3 [11] = assay: Inhibition of Stat5 dimer DNA binding activity in EGF-stimulated mouse NIH3T3 nuclear extract expressing human EGFR at 5 uM preincubated for 30 mins followed by addition of radiolabeled probe MGFe for 30 mins by EMSA; assay type: cell-free
[12] = biological target: T1, Signal transducer and activator of transcription 1 (Mus musculus); assay: Inhibition of Stat1 dimer DNA binding activity in EGF-stimulated mouse NIH3T3 nuclear extract expressing human EGFR at 5 uM preincubated for 30 mins followed by addition of radiolabeled probe hSIE for 30 mins by EMSA
[13] = biological target: T2, Signal transducer and activator of transcription 3 (Homo sapiens, UniProt P40763); assay: Inhibition of Stat3 activity in human U251MG cells assessed as phosphorylated Stat3 level at 5 uM by immunoblot analysis; assay type: cell-based; settings: U-251, TDE = time-dependent effect
T2 sequence (P40763 whole entry): as the sequence (P42227 whole entry) above, with D760E counted along it

[14] = biological target: T1, Signal transducer and activator of transcription 1 (Mus musculus); assay: Modulation of EGF-induced Stat1 phosphorylation in mouse NIH3T3 cells expressing human EGFR at 5 uM preincubated for 3 hrs followed by stimulation with 1 ug/ml EGF for 12 mins by immunoblot analysis; assay type: cell-based
Outline: (§3)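 Whole-cell lysates of equal total protein from NIH3T3/hEGFR fibroblasts, pretreated with or without 5 μM compound (control 0.025% DMSO) for 3 h, then stimulated with 1 μg/ml EGF for 12 min. SDS-PAGE immunoblotting for pStat1/Stat1 and pStat5/Stat5 with β-actin or GAPDH loading controls. Representative of 2–4 independent determinations.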

NIH3T3 [15] = assay: Modulation of EGF-induced Stat5 phosphorylation in mouse NIH3T3 cells expressing human EGFR at 5 uM preincubated for 3 hrs followed by stimulation with 1 ug/ml EGF for 12 mins by immunoblot analysis; assay type: cell-based; outline: as §3
[16] = biological target: Mitogen-activated protein kinase 1 and 3 (ERK2 and ERK1) (Mus musculus) (UniProt P63085+Q63844); assay: Modulation of EGF-induced Erk1/2 phosphorylation in mouse NIH3T3 cells expressing human EGFR at 5 uM preincubated for 3 hrs followed by stimulation with 1 ug/ml EGF for 12 mins by immunoblot analysis; assay type: cell-based
Mitogen-activated protein kinase 1 and 3 (ERK2 and ERK1) (Mus musculus), sequence (P63085 whole entry, looked up): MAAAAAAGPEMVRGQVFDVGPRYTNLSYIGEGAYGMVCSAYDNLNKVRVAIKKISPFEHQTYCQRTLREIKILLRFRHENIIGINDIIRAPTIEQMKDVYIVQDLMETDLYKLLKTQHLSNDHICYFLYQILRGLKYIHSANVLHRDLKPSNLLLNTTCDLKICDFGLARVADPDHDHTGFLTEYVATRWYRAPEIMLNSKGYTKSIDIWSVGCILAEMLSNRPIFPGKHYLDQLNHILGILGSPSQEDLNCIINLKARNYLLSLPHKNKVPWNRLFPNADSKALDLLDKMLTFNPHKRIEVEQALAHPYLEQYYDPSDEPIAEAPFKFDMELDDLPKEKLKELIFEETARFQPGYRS
Mitogen-activated protein kinase 1 and 3 (ERK2 and ERK1) (Mus musculus), sequence (Q63844 whole entry, looked up): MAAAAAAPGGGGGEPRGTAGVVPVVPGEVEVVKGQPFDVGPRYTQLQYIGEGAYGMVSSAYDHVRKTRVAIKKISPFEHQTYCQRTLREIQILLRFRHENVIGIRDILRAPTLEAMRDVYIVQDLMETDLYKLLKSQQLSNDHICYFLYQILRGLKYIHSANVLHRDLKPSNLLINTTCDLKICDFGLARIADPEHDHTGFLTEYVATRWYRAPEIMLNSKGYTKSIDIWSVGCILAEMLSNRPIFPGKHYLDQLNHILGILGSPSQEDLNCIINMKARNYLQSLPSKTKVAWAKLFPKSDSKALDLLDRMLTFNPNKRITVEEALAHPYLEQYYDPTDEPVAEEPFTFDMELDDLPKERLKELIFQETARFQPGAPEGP
Outline: (§4)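 NIH3T3/hEGFR fibroblasts pretreated with or without 5 μM compound for 3 h, then stimulated with 1 μg/ml EGF for 12 min. Whole-cell lysates of equal total protein immunoblotted for phospho and total Stat3, Stat1, Stat5, Erk1/2. Controls were 0.025% DMSO-treated cells. Representative of 2–4 independent determinations.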

[17] = biological target: Signal transducer and activator of transcription 3 (Mus musculus) (UniProt P42227); assay: Inhibition of EGF-induced Stat3 phosphorylation in mouse NIH3T3 cells expressing human EGFR at 5 uM preincubated for 3 hrs followed by stimulation with 1 ug/ml EGF for 12 mins by immunoblot analysis; assay type: cell-based; outline: as §4
[18] = biological target: RAC-alpha serine/threonine-protein kinase (Homo sapiens) (UniProt P31749); assay: Modulation of Akt phosphorylation in human U251MG cells at 5 uM after 0.5 to 24 hrs by immunoblot analysis; assay type: cell-based; settings: U-251
RAC-alpha serine/threonine-protein kinase (Homo sapiens), sequence (P31749 whole entry): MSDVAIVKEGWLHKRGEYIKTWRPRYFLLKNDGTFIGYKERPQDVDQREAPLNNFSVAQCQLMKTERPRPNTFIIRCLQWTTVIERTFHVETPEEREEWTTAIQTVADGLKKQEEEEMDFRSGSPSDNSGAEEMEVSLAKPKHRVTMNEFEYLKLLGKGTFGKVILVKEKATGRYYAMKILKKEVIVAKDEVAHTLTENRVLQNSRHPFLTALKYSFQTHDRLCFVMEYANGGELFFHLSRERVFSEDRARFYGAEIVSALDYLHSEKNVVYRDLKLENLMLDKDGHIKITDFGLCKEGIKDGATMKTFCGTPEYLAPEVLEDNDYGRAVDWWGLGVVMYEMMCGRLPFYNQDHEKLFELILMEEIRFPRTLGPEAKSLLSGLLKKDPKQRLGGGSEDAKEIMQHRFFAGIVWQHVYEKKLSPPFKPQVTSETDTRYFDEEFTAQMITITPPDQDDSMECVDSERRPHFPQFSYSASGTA
Outline: (§5)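 U251MG cells treated with 5 μM compound for 0–24 h; whole-cell lysates of equal total protein immunoblotted. Controls were 0.025% DMSO-treated cells. Representative of 2–4 independent determinations.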

[19] = biological target: Mitogen-activated protein kinase; ERK1/ERK2 (Homo sapiens) (UniProt P27361+P28482); assay: Modulation of Erk1/2 phosphorylation in human U251MG cells at 5 uM after 0.5 to 24 hrs by immunoblot analysis; assay type: cell-based; settings: U-251
Mitogen-activated protein kinase; ERK1/ERK2 (Homo sapiens), sequence (P27361 whole entry, looked up): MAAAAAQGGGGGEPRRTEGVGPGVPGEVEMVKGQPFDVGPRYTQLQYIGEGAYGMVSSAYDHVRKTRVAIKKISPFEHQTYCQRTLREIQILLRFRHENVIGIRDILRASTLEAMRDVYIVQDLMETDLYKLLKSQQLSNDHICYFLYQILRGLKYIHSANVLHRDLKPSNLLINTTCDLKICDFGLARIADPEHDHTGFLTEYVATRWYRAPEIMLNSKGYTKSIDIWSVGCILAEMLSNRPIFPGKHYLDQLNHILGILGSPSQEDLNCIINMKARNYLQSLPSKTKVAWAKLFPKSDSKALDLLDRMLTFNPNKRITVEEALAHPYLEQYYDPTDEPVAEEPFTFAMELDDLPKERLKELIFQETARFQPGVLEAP
Mitogen-activated protein kinase; ERK1/ERK2 (Homo sapiens), sequence (P28482 whole entry, looked up): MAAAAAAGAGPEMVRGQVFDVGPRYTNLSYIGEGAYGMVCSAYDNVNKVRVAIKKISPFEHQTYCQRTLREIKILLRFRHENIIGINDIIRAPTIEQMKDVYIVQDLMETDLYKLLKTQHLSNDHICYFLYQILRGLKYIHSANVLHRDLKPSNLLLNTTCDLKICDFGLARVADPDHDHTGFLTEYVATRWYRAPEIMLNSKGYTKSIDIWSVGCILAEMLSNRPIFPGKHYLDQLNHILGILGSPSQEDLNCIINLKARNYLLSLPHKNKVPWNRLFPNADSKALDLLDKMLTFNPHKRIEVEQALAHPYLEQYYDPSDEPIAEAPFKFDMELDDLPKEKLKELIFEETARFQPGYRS
Outline: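 U251MG glioma cells (RPMI or DMEM, 10% FBS, 1% nonessential amino acids) treated with 5 μM compound for 0–24 h; 0.025% DMSO control. Whole-cell lysates of equal total protein immunoblotted for pErk1/2, Erk1/2, pJAK2 and JAK2 with β-actin or GAPDH loading controls. Representative of 2–4 independent determinations.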

U-251 [20] = assay: Effect on SOCS3 expression in human U251MG cells at 5 uM after 0.5 to 24 hrs by immunoblot analysis; assay type: functional, cell-based; outline: as §5
U-251 [21] = assay: Effect on PTP1B expression in human U251MG cells at 5 uM after 0.5 to 24 hrs by immunoblot analysis; assay type: functional, cell-based; outline: as §5
[22] = biological target: T2, Signal transducer and activator of transcription 3; assay: Inhibition of orthovandate-induced Stat3 phosphorylation in human U251MG cells at 5 uM for 3 hrs by immunoblot analysis in presence of 10 to 300 uM orthovandate; assay type: cell-based; settings: U-251
Outline: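 U251MG cells treated with 5 μM compound for 3 h without or with 10–300 μM Na3VO4. Whole-cell lysates of equal total protein immunoblotted for pStat3 and Stat3. Controls were 0.025% DMSO. Representative of 2–4 determinations.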

[23] = Antiproliferative activity against human U251MG cells for 72 hrs by cyquant assay; assay type: functional, cell-based; settings: U-251, 72 h; outline: as §2
MDA-MB-231 [24] = assay: Antiproliferative activity against human MDA-MB-231 cells for 72 hrs by cyquant assay; assay type: functional, cell-based; settings: MDA-MB-231, 72 h; outline: as §2
[25] = Antiproliferative activity against human U373MG cells for 72 hrs by cyquant assay; assay type: functional, cell-based, U-373MG ATCC; settings: U373 MG; outline: as §2
[26] = Antiproliferative activity against human SF295 cells for 72 hrs by cyquant assay; assay type: functional, cell-based; settings: SF-295, 72 h; outline: as §2
[27] = biological target: T2, Signal transducer and activator of transcription 3; assay: Inhibition of Stat3 activity in human U251MG cells assessed as phosphorylated Stat3 level at 5 uM after 0.5 to 24 hrs by immunoblot analysis; assay type: cell-based; settings: U-251
Outline: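 U251MG cells treated with 5 μM compound for 0–24 h, or with 0–5 μM for 2 h. Whole-cell lysates immunoblotted for pStat3, Stat3, GAPDH. Control was 0.025% DMSO-treated cells.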

CN[C@@H]1C[C@H]2O[C@@](C)([C@@H]1OC)n1c3ccccc3c3c4c(c5c6ccccc6n2c5c31)C(=O)NC4
Activity (U-251 [1]): Active | Activity (U-251 [2]): Active

C/C=C(/C)C(=O)O[C@H]1C[C@@H](C)[C@]2(O)CC[C@](C)(/C=C3/OC(=O)C(COC(C)=O)=C31)O2
IC50 [3]: 11.8 µM | inhibition (U-251 [4]): Active | inhibition (MDA-MB-231 [5]): Active | inhibition (SF-295): Active | Activity [6]: Toxic | inhibition [7]: Active | Activity [8]: 61% | Activity [9]: 47% | Activity [10]: 60% | inhibition (NIH3T3 [11]): inactive | inhibition [12]: inactive | inhibition [13]: tde | inhibition [14]: inactive | inhibition (NIH3T3 [15]): inactive | inhibition [16]: inactive | inhibition [17]: Active | Activity [18]: inactive | Activity [19]: inactive | Activity (U-251 [20]): inactive | Activity (U-251 [21]): inactive | inhibition [22]: Active | IC50 [23]: 3.3 µM | IC50 (MDA-MB-231 [24]): 7.4 µM | IC50 [25]: 10.4 µM | IC50 [26]: 8.6 µM

CCC(C)C(=O)OCC1=C2/C(=C\[C@@]3(C)CC[C@](O)(O3)[C@H](C)C[C@@H]2O)OC1=O (some centres undefined)
inhibition [7]: Active | inhibition [27]: Active
